Experimental data reported in ChEMBL document CHEMBL5329156, “Discovery and development of novel substituted monohydrazides as potent antifungal agents” (RSC Med Chem, 2023).
≈ marks a conversion by molar mass, not a printed value.

Assays:
Assay type in all cases: functional
[1] = system: [Candida] auris; test: Antifungal activity against Candida auris AR Bank # 0390 assessed as fungal growth inhibition by double dilution method; details: Candidozyma auris
Procedure, shortened: (§1)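 Broth microdilution after CLSI M27-A3/M38-A2 with minor changes. Single colony grown overnight in YPD at 35 °C, 200 rpm. Compound final range 0.06-31.3 µg/mL; incubated 48 h at 35 °C.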

[2] = system: Candida albicans; test: Antifungal activity against itraconazole/fluconazole susceptible Candida albicans ATCC MYA-2876 assessed as fungal growth inhibition by double dilution method
Procedure, shortened: (§2)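 Broth microdilution after CLSI M27-A3/M38-A2 with minor modifications. A single colony was grown overnight in YPD at 35 °C with shaking at 200 rpm. Cells were mixed 1:1 with compound (final 0.06-31.3 µg/mL, from DMSO stocks) and incubated 48 h at 35 °C.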

[3] = system: Aspergillus fumigatus; test: Antifungal activity against Aspergillus fumigatus NRRL 163 assessed as fungal growth inhibition by double dilution method
[4] = system: Aspergillus fumigatus; test: Antifungal activity against Aspergillus fumigatus NRRL 6113 assessed as fungal growth inhibition by double dilution method
[5] = system: Candida albicans; test: Antifungal activity against itraconazole/fluconazole resistant Candida albicans ATCC 90819 assessed as fungal growth inhibition by double dilution method; procedure, shortened: as §2
[6] = system: Aspergillus terreus; test: Antifungal activity against Aspergillus terreus ATCC MYA-3633 assessed as fungal growth inhibition by double dilution method
[7] = system: Aspergillus fumigatus; test: Antifungal activity against Aspergillus fumigatus NRRL 5109 assessed as fungal growth inhibition by double dilution method
[8] = system: Aspergillus flavus; test: Antifungal activity against Aspergillus flavus ATCC MYA-3631 assessed as fungal growth inhibition by double dilution method
[9] = system: Aspergillus nidulans; test: Antifungal activity against Aspergillus nidulans ATCC 38163 assessed as fungal growth inhibition by double dilution method
[10] = system: Candida albicans; test: Antifungal activity against itraconazole/fluconazole susceptible Candida albicans ATCC MYA-2310 assessed as fungal growth inhibition by double dilution method; procedure, shortened: as §2
[11] = system: [Candida] auris; test: Antifungal activity against Candida auris AR Bank # 0384 assessed as fungal growth inhibition by double dilution method; details: Candidozyma auris; procedure, shortened: as §1
[12] = system: Candida albicans; test: Antifungal activity against Candida albicans ATCC 10231 assessed as fungal growth inhibition by double dilution method; procedure, shortened: as §1
[13] = system: Candida albicans; test: Antifungal activity against Candida albicans ATCC 64124 assessed as fungal growth inhibition by double dilution method; procedure, shortened: as §2
[14] = system: Pichia kudriavzevii; test: Antifungal activity against Pichia kudriavzevii ATCC 6258 assessed as fungal growth inhibition by double dilution method; procedure, shortened: as §1
[15] = system: Candida albicans; test: Antifungal activity against itraconazole/fluconazole resistant Candida albicans ATCC MYA-1003 assessed as fungal growth inhibition by double dilution method; procedure, shortened: as §2
[16] = system: Nakaseomyces glabratus; test: Antifungal activity against Candida glabrata ATCC 22019 assessed as fungal growth inhibition by double dilution method; procedure, shortened: as §1
[17] = system: Cryptococcus neoformans; test: Antifungal activity against Cryptococcus neoformans ATCC MYA-895 assessed as fungal growth inhibition by double dilution method; procedure, shortened: as §1
[18] = system: Nakaseomyces glabratus; test: Antifungal activity against Candida glabrata ATCC 2001 assessed as fungal growth inhibition by double dilution method; procedure, shortened: as §1
[19] = system: Candida albicans; test: Antifungal activity against itraconazole/fluconazole resistant Candida albicans ATCC MYA-1237 assessed as fungal growth inhibition by double dilution method; procedure, shortened: as §2

O=C(NNc1cccc(F)c1)c1ccc(F)cc1F
MIC [1]: 0.24 mg/L (≈ 0.902 µM)
MIC [2]: 3.9 mg/L (≈ 14.6 µM)
MIC [3]: > 31.3 mg/L
MIC [4]: > 31.3 mg/L
MIC [5]: 7.8 mg/L (≈ 29.3 µM)
MIC [6]: 1.95 mg/L (≈ 7.32 µM)
MIC [7]: > 31.3 mg/L
MIC [8]: > 31.3 mg/L
MIC [9]: 3.9 mg/L (≈ 14.6 µM)
MIC [10]: 3.9 mg/L (≈ 14.6 µM)
MIC [11]: 1.95 mg/L (≈ 7.32 µM)
MIC [12]: 0.24 mg/L (≈ 0.902 µM)
MIC [13]: 1.95 mg/L (≈ 7.32 µM)
MIC [14]: 1.95 mg/L (≈ 7.32 µM)
MIC [15]: 1.95 mg/L (≈ 7.32 µM)
MIC [16]: 3.9 mg/L (≈ 14.6 µM)
MIC [17]: 1.95 mg/L (≈ 7.32 µM)
MIC [18]: 7.8 mg/L (≈ 29.3 µM)
MIC [19]: 0.98 mg/L (≈ 3.68 µM)

O=C(NNc1cccc(F)c1)c1ccc(F)cn1
MIC [1]: 1.95 mg/L (≈ 7.82 µM)
MIC [2]: 3.9 mg/L (≈ 15.6 µM)
MIC [3]: > 31.3 mg/L
MIC [4]: > 31.3 mg/L
MIC [5]: 3.9 mg/L (≈ 15.6 µM)
MIC [6]: 1.95 mg/L (≈ 7.82 µM)
MIC [7]: > 31.3 mg/L
MIC [8]: 7.8 mg/L (≈ 31.3 µM)
MIC [9]: 0.98 mg/L (≈ 3.93 µM)
MIC [10]: 3.9 mg/L (≈ 15.6 µM)
MIC [11]: 1.95 mg/L (≈ 7.82 µM)
MIC [12]: 0.49 mg/L (≈ 1.97 µM)
MIC [13]: 0.49 mg/L (≈ 1.97 µM)
MIC [14]: 0.24 mg/L (≈ 0.963 µM)
MIC [15]: 1.95 mg/L (≈ 7.82 µM)
MIC [16]: 1.95 mg/L (≈ 7.82 µM)
MIC [17]: ≤ 0.06 mg/L
MIC [18]: 31.3 mg/L (≈ 126 µM)
MIC [19]: 3.9 mg/L (≈ 15.6 µM)

O=C(NNc1ccc(F)cc1)c1cccc(F)n1
MIC [1]: 0.98 mg/L (≈ 3.93 µM)
MIC [2]: 1.95 mg/L (≈ 7.82 µM)
MIC [3]: 31.3 mg/L (≈ 126 µM)
MIC [4]: 15.6 mg/L (≈ 62.6 µM)
MIC [5]: 1.95 mg/L (≈ 7.82 µM)
MIC [6]: 1.95 mg/L (≈ 7.82 µM)
MIC [7]: 15.6 mg/L (≈ 62.6 µM)
MIC [8]: 7.8 mg/L (≈ 31.3 µM)
MIC [9]: 0.98 mg/L (≈ 3.93 µM)
MIC [10]: 3.9 mg/L (≈ 15.6 µM)
MIC [11]: 1.95 mg/L (≈ 7.82 µM)
MIC [12]: 0.24 mg/L (≈ 0.963 µM)
MIC [13]: 0.98 mg/L (≈ 3.93 µM)
MIC [14]: 0.49 mg/L (≈ 1.97 µM)
MIC [15]: 0.98 mg/L (≈ 3.93 µM)
MIC [16]: 3.9 mg/L (≈ 15.6 µM)
MIC [17]: 0.49 mg/L (≈ 1.97 µM)
MIC [18]: 15.6 mg/L (≈ 62.6 µM)
MIC [19]: 1.95 mg/L (≈ 7.82 µM)

O=C(NNc1cccc(F)c1)c1nc(F)ccc1F
MIC [1]: 1.95 mg/L (≈ 7.3 µM)
MIC [2]: 1.95 mg/L (≈ 7.3 µM)
MIC [3]: > 31.3 mg/L
MIC [4]: > 31.3 mg/L
MIC [5]: 3.9 mg/L (≈ 14.6 µM)
MIC [6]: 3.9 mg/L (≈ 14.6 µM)
MIC [7]: > 31.3 mg/L
MIC [8]: > 31.3 mg/L
MIC [9]: 1.95 mg/L (≈ 7.3 µM)
MIC [10]: 1.95 mg/L (≈ 7.3 µM)
MIC [11]: 1.95 mg/L (≈ 7.3 µM)
MIC [12]: 0.98 mg/L (≈ 3.67 µM)
MIC [13]: 0.98 mg/L (≈ 3.67 µM)
MIC [14]: 0.49 mg/L (≈ 1.83 µM)
MIC [15]: 0.98 mg/L (≈ 3.67 µM)
MIC [16]: 7.8 mg/L (≈ 29.2 µM)
MIC [17]: ≤ 0.06 mg/L
MIC [18]: 15.6 mg/L (≈ 58.4 µM)
MIC [19]: 1.95 mg/L (≈ 7.3 µM)

O=C(NNc1ccc(F)cc1)c1ccc(F)cc1F
MIC [1]: 1.95 mg/L (≈ 7.32 µM)
MIC [2]: 7.8 mg/L (≈ 29.3 µM)
MIC [3]: > 31.3 mg/L
MIC [4]: > 31.3 mg/L
MIC [5]: 1.95 mg/L (≈ 7.32 µM)
MIC [6]: 3.9 mg/L (≈ 14.6 µM)
MIC [7]: > 31.3 mg/L
MIC [8]: > 31.3 mg/L
MIC [9]: 3.9 mg/L (≈ 14.6 µM)
MIC [10]: 3.9 mg/L (≈ 14.6 µM)
MIC [11]: 1.95 mg/L (≈ 7.32 µM)
MIC [12]: 0.49 mg/L (≈ 1.84 µM)
MIC [13]: 7.8 mg/L (≈ 29.3 µM)
MIC [14]: 1.95 mg/L (≈ 7.32 µM)
MIC [15]: 1.95 mg/L (≈ 7.32 µM)
MIC [16]: 15.6 mg/L (≈ 58.6 µM)
MIC [17]: 0.49 mg/L (≈ 1.84 µM)
MIC [18]: 7.8 mg/L (≈ 29.3 µM)
MIC [19]: 1.95 mg/L (≈ 7.32 µM)

O=C(NNc1ccc(F)cc1)c1nc(F)ccc1F
MIC [1]: 0.98 mg/L (≈ 3.67 µM)
MIC [2]: 0.98 mg/L (≈ 3.67 µM)
MIC [3]: 31.3 mg/L (≈ 117 µM)
MIC [4]: > 31.3 mg/L
MIC [5]: 0.98 mg/L (≈ 3.67 µM)
MIC [6]: 1.95 mg/L (≈ 7.3 µM)
MIC [7]: 15.6 mg/L (≈ 58.4 µM)
MIC [8]: 7.8 mg/L (≈ 29.2 µM)
MIC [9]: 0.49 mg/L (≈ 1.83 µM)
MIC [10]: 0.98 mg/L (≈ 3.67 µM)
MIC [11]: 1.95 mg/L (≈ 7.3 µM)
MIC [12]: 0.24 mg/L (≈ 0.898 µM)
MIC [13]: 0.98 mg/L (≈ 3.67 µM)
MIC [14]: 0.24 mg/L (≈ 0.898 µM)
MIC [15]: 0.49 mg/L (≈ 1.83 µM)
MIC [16]: 7.8 mg/L (≈ 29.2 µM)
MIC [17]: 0.49 mg/L (≈ 1.83 µM)
MIC [18]: 15.6 mg/L (≈ 58.4 µM)
MIC [19]: 0.98 mg/L (≈ 3.67 µM)

COc1ccc(NNC(=O)c2cccc(F)n2)cc1
MIC [1]: 1.95 mg/L (≈ 7.46 µM)
MIC [2]: 0.98 mg/L (≈ 3.75 µM)
MIC [3]: > 31.3 mg/L
MIC [4]: 15.6 mg/L (≈ 59.7 µM)
MIC [5]: 1.95 mg/L (≈ 7.46 µM)
MIC [6]: 15.6 mg/L (≈ 59.7 µM)
MIC [7]: > 31.3 mg/L
MIC [8]: > 31.3 mg/L
MIC [9]: 1.95 mg/L (≈ 7.46 µM)
MIC [10]: 0.98 mg/L (≈ 3.75 µM)
MIC [11]: 1.95 mg/L (≈ 7.46 µM)
MIC [12]: 0.24 mg/L (≈ 0.919 µM)
MIC [13]: 1.95 mg/L (≈ 7.46 µM)
MIC [14]: 0.49 mg/L (≈ 1.88 µM)
MIC [15]: 0.98 mg/L (≈ 3.75 µM)
MIC [16]: 7.8 mg/L (≈ 29.9 µM)
MIC [17]: 0.24 mg/L (≈ 0.919 µM)
MIC [18]: 0.98 mg/L (≈ 3.75 µM)
MIC [19]: 0.98 mg/L (≈ 3.75 µM)

COc1cccc(NNC(=O)c2ccc(Br)cn2)c1
MIC [1]: 1.95 mg/L (≈ 6.05 µM)
MIC [2]: 0.98 mg/L (≈ 3.04 µM)
MIC [3]: > 31.3 mg/L
MIC [4]: > 31.3 mg/L
MIC [5]: 1.95 mg/L (≈ 6.05 µM)
MIC [6]: 1.95 mg/L (≈ 6.05 µM)
MIC [7]: 15.6 mg/L (≈ 48.4 µM)
MIC [8]: > 31.3 mg/L
MIC [9]: 3.9 mg/L (≈ 12.1 µM)
MIC [10]: 3.9 mg/L (≈ 12.1 µM)
MIC [11]: 0.98 mg/L (≈ 3.04 µM)
MIC [12]: 0.98 mg/L (≈ 3.04 µM)
MIC [13]: 3.9 mg/L (≈ 12.1 µM)
MIC [14]: 0.24 mg/L (≈ 0.745 µM)
MIC [15]: 3.9 mg/L (≈ 12.1 µM)
MIC [16]: 1.95 mg/L (≈ 6.05 µM)
MIC [17]: 0.49 mg/L (≈ 1.52 µM)
MIC [18]: 3.9 mg/L (≈ 12.1 µM)
MIC [19]: 0.98 mg/L (≈ 3.04 µM)
